# Rows were chosen to be rich in hits. Some 4.4% of all compounds tested hit in one or more screens of this group.
# GRIN3A LBD mod = modulates the human NR3A ligand-binding domain; NR3A LBD differential scanning fluorimetry, Tm shift; 0% = protein alone, 100% = glycine-bound protein; Tm shift relative to glycine control, % at 25 µM; actives 2.5% (n = 340,000); AID 1259313;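 active = melting temperature shift of at least 10% of the positive control shift, at one fixed dose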
# EBI2 antag = antagonists of human EBI2 receptor; P32249; EBI2 beta-arrestin recruitment, luminescence, 7a,25-OHC stimulated; inhibition, % at 5 µM; actives 0.81% (n = 360,000); in the data active = inhibition above about 38%;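 note: enzyme fragment complementation signal reports receptor beta-arrestin coupling in cells; 0% = agonist plus DMSO wells and 100% = wells without agonist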
# MPTP block = blocks calcium-induced mitochondrial swelling. isolated mouse mitochondria, Ca2+ swelling absorbance, 30 min. actives 1.4% (n = 360,000). inhibition, % at 10 µM;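 active = inhibition of 50% or more, scaled per plate between neutral and stimulator controls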;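 note: 0% = DMSO wells given calcium and 100% = 1 mM EGTA wells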
# SENP1 FRET inh = blocks the human SENP1 SUMO protease catalytic domain. actives 0.21% (n = 360,000). Q9P0U3. AID 624204. inhibition, % at 10 µM. recombinant SENP1 catalytic domain, CyPet-SUMO1-YPet FRET cleavage;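 active = inhibition at least 30% at 10 µM, raw YFP signal under a set limit, fluorescence ratio 0.5 to 1.5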;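 note: 0% = enzyme with DMSO and 100% = no enzyme wells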
# Target sequence (Q9P0U3 419-644 limits assumed): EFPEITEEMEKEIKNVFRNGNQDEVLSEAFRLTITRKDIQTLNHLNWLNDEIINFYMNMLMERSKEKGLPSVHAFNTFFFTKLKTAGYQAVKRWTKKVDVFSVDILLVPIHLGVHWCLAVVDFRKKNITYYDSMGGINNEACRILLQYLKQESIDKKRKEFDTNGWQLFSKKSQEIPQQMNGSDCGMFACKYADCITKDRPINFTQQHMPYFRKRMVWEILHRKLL
#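 Controls: no-enzyme wells low, DMSO-plus-enzyme wells high control. Test system: human recombinant His6-tagged SENP1 catalytic domain enzyme. Reagent: SFCypet-SUMO1-SFYpet FRET protein substrate, 25 nM final. Doses: one dose per compound, 10 µM, 0.5% DMSO. Detection: FRET, CFP and YFP emission. Timing: 50 min reaction at room temperature.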
# MPTP counter = mitochondrial membrane potential, counter-screen; isolated mitochondria, Rhodamine 123 fluorescence; actives 78% (n = 5,000); shares compounds with MPTP block; inhibition, % at 10 µM; in the data active = inhibition above about 22%;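 note: 0% = DMSO vehicle and 100% = positive control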
# MPTP abs DR = MPTP inhibition, dose response swelling confirmation; shares compounds with MPTP block; isolated mitochondria swelling, absorbance; IC50, µM; actives 58% (n = 780); in the data active = IC50 below about 20 µM
# MPTP counter DR = counter-screen for mitochondrial permeability transition pore inhibitors, dose response. shares compounds with MPTP block. isolated mitochondria counterscreen, fluorescence read-out. IC50, µM. actives 49% (n = 780). AID 651564; in the data active = IC50 below about 80 µM
# * marks the source's active call; other numbers are inactive results; i = inactive; · = no result given.
SMILES,GRIN3A LBD mod,EBI2 antag,MPTP block,SENP1 FRET inh,MPTP counter,others
O=C(c1cc(COc2cccc(C(F)(F)F)c2)on1)N1CCC(c2ccncc2)CC1,0.9,-5.0,96.7*,0.4,98.8*,
CCOc1ccc2c(C)nc(NC3=NC(C)(C)C=C(C)N3)nc2c1,-3.1,2.3,58.7*,-18.4,6.0,MPTP abs DR=i;MPTP counter DR=7.66*
CCC(=O)N1CCc2cc(S(=O)(=O)NCCC(=O)N3CCc4ccccc4C3)ccc21,2.7,4.2,76.4*,-1.3,61.1*,
Cc1ccccc1C(=O)NNC(=O)C1CCN(C(=O)Nc2ccccc2)CC1,-0.6,2.0,-0.9,1.4,·,
O=C(Nc1ccccc1)Nc1nnc(/C=C/c2ccccc2Cl)s1,37.3*,-0.8,86.0*,-28.4,43.0*,
CN(C)CCNc1ncnc2c1ncn2[C@H]1CN(Cc2ccco2)C[C@@H](CO)O1,·,-2.3,-0.4,-1.2,·,
NS(=O)(=O)c1ccc(CCNc2ncnc3sccc23)cc1,18.9*,5.7,73.7*,-44.5,80.8*,
COc1cccc(C(=O)Nc2ccc(NC(=O)C3CCCCC3)nc2)c1,-5.2,-1.5,-1.1,-0.1,·,
COc1cc(/C=C2/C(=O)c3cccc([N+](=O)[O-])c3C2=O)c(Br)cc1O,-1.2,22.6,134.3*,4.7,53.1*,
Cc1ccc(S(=O)(=O)N2CCN(C(=O)CCc3c[nH]c4ccccc34)CC2)cc1,-1.6,10.3,-0.6,-5.2,·,
COC(=O)c1cccc(NS(=O)(=O)c2ccc(OC)c(OC)c2)c1C,-0.1,-2.8,55.5*,1.5,20.7*,
COc1ccc(NC(=S)NCc2ccco2)cc1,2.5,-8.2,0.0,-6.2,·,
CNC(=S)Nc1ccc(C23CC4CC(CC(C4)C2)C3)cc1,0.4,25.6,52.3*,1.8,65.6*,
Cc1ccc(O)c(NC(=S)NC(=O)Cc2ccc(Cl)cc2)c1,-6.8,-2.9,0.1,3.1,·,
CCN(CC)c1ccc(N=Cc2ccc(N(CC)CC)cc2O)cc1,0.0,33.6,76.8*,-27.2,-8.4,
CC[C@H](C)Cc1cn([C@@H](CCCN=C(N)N)C(=O)NCCCCCCCCCCC(=O)N2CCNCC2)nn1,-0.3,-3.9,86.0*,-0.5,-14.5,MPTP abs DR=11.1*;MPTP counter DR=75.7*
CC(=O)c1ccc(NC(=S)NC(C)c2ccc(Cl)cc2Cl)cc1 (centres undefined),22.2*,10.6,95.3*,0.4,68.8*,
CCOC(=O)C1=NOC2COC3(CCN(c4ncccn4)CC3)OCC12 (centres undefined),0.0,-4.4,-0.2,0.5,·,
CN(C)CCCNC(=S)NCC(c1ccc(Cl)cc1Cl)c1c[nH]c2ccccc12 (centres undefined),-2.3,-12.5,76.8*,-0.9,-22.9,
O=S(=O)(NCC1CCCO1)c1ccc(-c2ccc(S(=O)(=O)NCC3CCCO3)cc2)cc1 (centres undefined),1.1,-10.1,86.4*,-0.2,100.7*,
O=C(NCCSCc1ccco1)Nc1cccc(Cl)c1,-1.0,6.3,79.4*,0.1,79.1*,
COc1ccc(S(=O)(=O)CC2(O)CCN(C(=O)CC(C)C)CC2)cc1,0.2,-3.6,-2.1,2.0,·,
Oc1ccc(C[C@H]2CN([C@@H](Cc3ccccc3)CN3CCCC3CN3C(=S)NC[C@@H]3Cc3ccccc3)C(=S)N2CC2CCCCC2)cc1 (some centres undefined),·,14.5,2.5,1.2,·,
COc1cccc(/C=C/C(=O)c2cccc([N+](=O)[O-])c2)c1,-4.8,11.5,0.0,0.8,·,
O=C(COC(=O)CCNS(=O)(=O)c1cccc(C(F)(F)F)c1)NC(=O)NC1CCCCC1,-9.3,-14.4,61.0*,-0.3,-10.6,MPTP abs DR=18*;MPTP counter DR=23.4*
SMILES,GRIN3A LBD mod,EBI2 antag,MPTP block,SENP1 FRET inh,MPTP counter,others
Cc1ccccc1OCCC(=O)Nc1cccc(S(=O)(=O)Nc2ccccc2Cl)c1,14.9*,1.5,77.3*,1.6,75.3*,
Cc1cc(C)c(C#N)c(SCCS(=O)(=O)c2ccc(C(C)(C)C)cc2)n1,2.1,17.4,60.8*,-0.2,20.4*,
CC(C)C(c1nnnn1C1CCCC1)N1CCN(C(=O)c2ccco2)CC1 (centres undefined),0.2,1.9,-1.6,-1.5,·,
COc1cc(C)c(NC(=S)Nc2ccc(C)c(Cl)c2)cc1OC,6.0,0.0,60.9*,-0.6,76.8*,
Nc1nnc(CC(=O)N/N=C/c2cc([N+](=O)[O-])cc(Br)c2O)s1,17.6*,4.4,53.3*,-11.4,-11.8,
COc1cc(C(=O)Nc2nnc(C)s2)c([N+](=O)[O-])cc1OC,0.2,-6.7,1.0,0.5,·,
